# High-throughput results as filed in PubChem.
# The list is not random: actives were taken first. Their share in the collection is about 1.5%.
# T cell modulator – T cell immune modulation candidate; 2C CD8+ T cell-vesicle binding, flow cytometry; active compounds read low; response (vesicle binding), % at 7 µM; hit rate 0.068% among 330,000;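 active = response, share of CD8 T cells binding vesicles, and their 90th percentile fluorescence all below set limits, cut at about 80% in these data, passing the limit was not always enough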;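 also: values below 100% mean blocked vesicle binding to the CD8+ T cells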
#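 Incubation: binding step 1.5 h, 37 °C, antibody labelling 20 min, ice; system: murine 2C transgenic CD8+ T lymphocytes; technique: cytometric PE anti-B7-1 and Alexa647 anti-CD8 signals after 1% paraformaldehyde fixation; also added: QL9-charged Drosophila Ld/ICAM-1/B7-1 vesicles; control set: naked versus QL9-loaded vesicles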
# CHT inh – human CHT choline transport inhibition; AID 488975; hit rate 0.86% among 310,000; CHT-expressing cells, membrane potential dye, choline response; active compounds read low; Q9GZV3; B-score at 10 µM;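 active = B-score over 3 SD under the library average, and starting fluorescence ratio not unusually high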;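 also: choline stimulus applied at its EC90 after an EC20 pre-addition; B-score computed on integrated fluorescence ratio after choline addition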
# CHT PAM – human CHT allosteric activation; CHT-expressing cells, membrane potential dye, choline EC20; active compounds read high; LV-AA mutant CHT in HEK293 cells; B-score at 10 µM; hit rate 0.49% among 310,000; Q9GZV3;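 active = initial fluorescence not abnormally high and integrated response B-score, plate-corrected, over 3 SD above library mean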
# VLA-4 inh – inhibition in a human VLA-4 binding assay. P13612. hit rate 0.2% among 330,000. AID 2557. inhibition, % (about 7 µM as worked out from the volumes in the protocol). VLA-4 expressing cells, ligand binding flow cytometry; in the data active = inhibition above about 50%
# VLA-4 mod pick – human VLA-4 allosteric modulation in cherry picked compounds; shares compounds with VLA-4 inh; U937 cells, HUTS-21 LIBS mAb binding, flow cytometry; LDV ligand present at threefold Kd; inhibition, % at 6.7 µM; hit rate 2% among 1,300; AID 2813; in the data active = inhibition above about 40%
# Hits are given with their value; 0 = inactive; - = no result given; ! = a repeat was not active.
SMILES,T cell modulator,CHT inh,CHT PAM,VLA-4 inh,VLA-4 mod pick
COC(=O)c1ccc([N+](=O)[O-])cc1N1C(=O)C2C3CCC(C3)C2C1=O (centres undefined),0,0,0,0,-
c1ccc(-c2sc3ccccc3c2-c2ccc(OCCN3CCOCC3)cc2)cc1,0,-,-,0,0
C=CCN1C(=O)c2ccc(C(=O)N(CC)CC(=O)Nc3c(F)cccc3F)cc2C1=O,0,0,0,0,-
CCOc1ccc(NC(=O)Nc2ccccc2SC)cc1,0,0,0,67,0
CCOC(=O)c1cccc(NC(=O)CN(c2ccc(C)cc2)S(=O)(=O)c2c(C)n[nH]c2C)c1,0,0,0,57.1,0
COC(=O)c1sc2nc(N3CCCCC3)c3c(c2c1N)CCCC3,0,0,0,89.8,0
CSc1ccccc1NC(=O)Nc1ccccc1,0,0,0,0,-
c1ccc2c(c1)nc(N1CCOCC1)c1nncn12,0,0,0,0,-
O=C(N/N=C/c1ccc(Cl)c([N+](=O)[O-])c1)c1cc(-c2ccccc2)nc2ccccc12,0,0,0,56.4,0
CCOC(=O)c1ccc(CN2Cc3ccccc3C2=O)cc1,0,0,0,0,-
O=C(NCC1CCCO1)c1ccc2c(c1)S(=O)(=O)c1ccccc1C2=O (centres undefined),0,0,0,0,-
O=C(N/N=C\c1cccnc1)c1cc(-c2ccc(Cl)s2)[nH]n1,0,0,0,55,0
CCOC(=O)c1c(C)[nH]c(C)c1S(=O)(=O)N1CCN(c2ccc(F)cc2)CC1,0,0,0,0,-
COc1ccc(NS(=O)(=O)c2ccc(Cl)c(N)c2)cc1Br,0,0,0,0,0
Fc1ccc(NCc2ccccc2F)cc1Cl,0,0,0,50.2,0
CNC(=O)CSc1nc2c([nH]c3ccccc32)c(=O)n1CCOC,0,0,0,58.0,0
N#Cc1cc([N+](=O)[O-])ccc1NC(=O)COC(=O)CN1C(=O)C2CCCCC2C1=O (centres undefined),0,-,-,0,-
CN(C)c1ccc(C(=O)OCC(=O)Nc2ccc(S(N)(=O)=O)cc2)cc1,0,0,0,0,0
COc1cccc(-c2c(C(=O)N/N=C(\C)c3ccc(Cl)s3)nnn2-c2nonc2N)c1,0,0,0,0,-
O=C(Nc1cccc(Cl)c1)OCc1cnc(Cl)s1,0,0,0,0,0
Fc1ccc2nc(Nc3nc4c(F)cccc4s3)sc2c1,0,0,0,53,0
Nc1ccc(NC(=S)Nc2ccccc2)cc1,0,0,0,0,-
CC1CCCN(CCOCCOc2ccc(Br)cc2Cl)C1 (centres undefined),0,0,0,0,-
O=C(Nc1ccccn1)C1CCN(C(=O)c2ccc(F)cc2)CC1,0,0,0,0,0
COc1ccc(C)cc1S(=O)(=O)Nc1cccc(C)c1,0,0,0,0,0
SMILES,T cell modulator,CHT inh,CHT PAM,VLA-4 inh,VLA-4 mod pick
Cc1cccc(C)c1NC(=O)CSc1ncnc2[nH]ncc12,0,-,-,0,-
Cc1cccc(OCC(O)CN2CCNCC2)c1 (centres undefined),0,0,0,0,-
Cc1cccc(NC(=O)C2CCN(C(=O)c3ccccc3C)CC2)n1,0,-,-,0,0
CCOc1ccc(CCNC(=O)CCS(=O)(=O)c2ccc(Br)cc2)cc1OCC,0,0,0,0,-
COc1ccc(OC)c(S(=O)(=O)N2CCC(C(=O)N3CCCC3)CC2)c1,0,0,0,0,-
CCOC(=O)c1nc2cc3n(c(C)c-2c1C)C(C)C(C)=C3C (centres undefined),0,0,0,0,-
O=C(Nc1ccccc1Cl)OCc1cncs1,0,0,0,0,0
Cc1cc(C)c(S(=O)(=O)c2ccccc2C)c(OCCN(C)C)n1,0,0,0,0,-
CC(NS(=O)(=O)c1ccc2c(c1)CC(C)N2C(=O)C1CC1)c1ccccc1 (centres undefined),0,0,0,0,-
COc1ccc2sc(-c3ccccc3OC)c(-c3ccc(OCCN4CCOCC4)cc3)c2c1,-,-,-,-,0
Oc1ccc(NC(=S)Nc2ccccc2)cc1,0,0,0,0,0
Cc1ccc(S(=O)(=O)N2[C@@H](c3ccc(C(C)C)cc3)C(C(=O)O)=C[C@H]2C(C)(C)C)cc1,0,-,-,0,0
